Consider 16 molecules from ChEMBL document CHEMBL2380281, “Synthesis of proline analogues as potent and selective cathepsin S inhibitors” (Bioorg Med Chem Lett, 2013).

Each structure is given as a SMILES string.

One assay addresses Cathepsin S (Homo sapiens, UniProt P25774). Description: Inhibition of human cathepsin-S.
The target in the next assay is Cathepsin B (Homo sapiens, UniProt P07858). The experiment in a line: Inhibition of human cathepsin-B. Put shortly:
(§1)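 Human cathepsin B and K activity measured with a SensoLyte 520 cathepsin activity assay kit; LHVS as pan-cathepsin positive control.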

For a further assay, the target named is T1, Cathepsin K (Homo sapiens, UniProt P43235).
T1 sequence (P43235 whole entry): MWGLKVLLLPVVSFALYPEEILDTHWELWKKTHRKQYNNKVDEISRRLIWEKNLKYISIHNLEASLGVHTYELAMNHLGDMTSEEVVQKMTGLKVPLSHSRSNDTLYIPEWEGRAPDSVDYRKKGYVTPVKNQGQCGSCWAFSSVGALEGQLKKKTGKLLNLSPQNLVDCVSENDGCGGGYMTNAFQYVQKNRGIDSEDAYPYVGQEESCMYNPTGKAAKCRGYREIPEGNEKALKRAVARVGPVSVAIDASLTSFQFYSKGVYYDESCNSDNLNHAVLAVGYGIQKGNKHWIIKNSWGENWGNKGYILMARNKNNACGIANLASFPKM
Description: Inhibition of human cathepsin-K. Put shortly: as §1

Cathepsin S, sequence (P25774 whole entry): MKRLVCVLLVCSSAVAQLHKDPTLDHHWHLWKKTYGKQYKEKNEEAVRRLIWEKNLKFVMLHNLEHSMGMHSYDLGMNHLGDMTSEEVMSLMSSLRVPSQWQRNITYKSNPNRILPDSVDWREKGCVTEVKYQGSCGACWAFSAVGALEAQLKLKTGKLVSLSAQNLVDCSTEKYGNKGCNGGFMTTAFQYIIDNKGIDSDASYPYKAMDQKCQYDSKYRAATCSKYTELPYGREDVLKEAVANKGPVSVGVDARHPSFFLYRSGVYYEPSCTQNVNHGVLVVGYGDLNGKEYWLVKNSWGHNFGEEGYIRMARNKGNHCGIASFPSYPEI

For the molecule `CCC(NC(=O)[C@@H]1C[C@@H](S(=O)(=O)c2ccc(F)cc2)CN1C(C)=O)C(=O)c1nc2ccccc2o1` (stereo partly drawn), the IC50 against Cathepsin S was 3.2 nM. In other words, the single-digit nanomolar range.
The same measure, in the same setting: to `CCC(NC(=O)[C@@H]1C[C@@H](S(=O)(=O)c2ccccc2)CN1CC(C)=O)C(=O)c1nc2ccccc2o1` (stereo partly drawn) belongs 45.4 nM; to `CCC(NC(=O)[C@@H]1C[C@@H](S(=O)(=O)c2ccccc2)CN1)C(=O)c1nc2ccccc2o1` (stereo partly drawn), 156 nM.
The same measure, in the same setting: then `CCC(NC(=O)[C@@H]1C[C@@H]([S@](=O)c2ccccc2)CN1C(C)=O)C(=O)c1nc2ccccc2o1` (stereo partly drawn), with 83.7 nM.
For the molecule `CCC(NC(=O)[C@@H]1C[C@@H](S(=O)(=O)c2ccccc2)CN1S(C)(=O)=O)C(=O)c1nc2ccccc2o1` (stereo partly drawn), the IC50 on Cathepsin S worked out at 3.5 nM.
Same read-out and setting: to `CCC(NC(=O)[C@@H]1C[C@@H](S(=O)(=O)c2ccccc2)CN1c1ccccc1)C(=O)c1nc2ccccc2o1` (stereo partly drawn) belongs 12.4 nM.
`CC(=O)N1C[C@H](S(=O)(=O)c2ccccc2)C[C@H]1C(=O)NC(Cc1ccccc1)C(=O)c1nc2ccccc2o1` (stereo partly drawn) came in with an IC50 against Cathepsin S of more than 100 nM.
Same read-out and setting: to `CCC(NC(=O)[C@@H]1C[C@@H](S(=O)(=O)CC)CN1C(C)=O)C(=O)c1nc2ccccc2o1` (stereo partly drawn) belongs more than 100 nM.
Regarding `CC(C)C[C@@H](NC(=O)N1CCOCC1)C(=O)N[C@@H](/C=C/S(=O)(=O)c1ccccc1)CCc1ccccc1`, the results for the concentration for half-maximal inhibition (IC50) against Cathepsin B, against Cathepsin S and against Cathepsin K were 3 nM, 1.9 nM and 4 nM, respectively.
Regarding `CCC(NC(=O)[C@@H]1C[C@@H](S(=O)(=O)c2ccccc2)CN1C(=O)C(C)C)C(=O)c1nc2ccccc2o1` (stereo partly drawn), the concentration for half-maximal inhibition (IC50) on Cathepsin S stood at 2.4 nM.
Still for that read-out and setting: to `CCC(NC(=O)[C@@H]1C[C@@H](S(=O)(=O)c2ccccc2Cl)CN1C(C)=O)C(=O)c1nc2ccccc2o1` (stereo partly drawn) belongs 2.3 nM.
In the case of `CCC(NC(=O)[C@@H]1C[C@@H](S(=O)(=O)c2ccccc2)CN1C(=O)C(F)(F)F)C(=O)c1nc2ccccc2o1` (stereo partly drawn), the IC50 on Cathepsin S stood at 2.7 nM.
On the same count and under the same terms, then `CCC(NC(=O)[C@@H]1C[C@@H](S(=O)(=O)c2ccccc2)CN1C(C)=O)C(=O)c1nc2ccccc2o1` (stereo partly drawn), with 3.3 nM; and `CCC(NC(=O)[C@@H]1C[C@@H](S(=O)(=O)c2ccccc2)CN1C(=O)c1ccncc1)C(=O)c1nc2ccccc2o1` (stereo partly drawn), with 3.3 nM.
Take `CCC(NC(=O)[C@@H]1C[C@@H](S(=O)(=O)c2ccc(-n3cccn3)cc2)CN1C(C)=O)C(=O)c1nc2ccccc2o1` (stereo partly drawn): the midpoint of inhibition on Cathepsin S, the IC50, lay at 3.2 nM.
`CCC(NC(=O)[C@@H]1C[C@@H](S(=O)(=O)c2ccccc2)CN1C(=O)c1cccnc1)C(=O)c1nc2ccccc2o1` (stereo partly drawn) displayed an IC50 against Cathepsin S of 3.5 nM.
